Reference: ChEMBL document CHEMBL4184148 (Bioorg Med Chem Lett, 2017)

Legend:
[1] = Half life in mouse hepatic microsomes at 1 mg/ml; assay type: ADME, Liver, microsome
[2] = biological target: Leucine-rich repeat serine/threonine-protein kinase 2 (Homo sapiens, UniProt Q5S007); experiment: Inhibition of recombinant GST-tagged human LRRK2 (970 to 2527 residues) catalytic domain expressed in baculovirus expression system by ADAPTA assay
[3] = biological target: Atypical kinase COQ8A, mitochondrial (Homo sapiens) (UniProt Q8NI60); experiment: Binding affinity to wild-type human […] ADCK3 (M280 to Q647 residues) expressed in Escherichia coli BL21 at 1 uM by Kinomescan method relative to control
Sequence of Atypical kinase COQ8A, mitochondrial (Homo sapiens) (Q8NI60 163-647 limits assumed): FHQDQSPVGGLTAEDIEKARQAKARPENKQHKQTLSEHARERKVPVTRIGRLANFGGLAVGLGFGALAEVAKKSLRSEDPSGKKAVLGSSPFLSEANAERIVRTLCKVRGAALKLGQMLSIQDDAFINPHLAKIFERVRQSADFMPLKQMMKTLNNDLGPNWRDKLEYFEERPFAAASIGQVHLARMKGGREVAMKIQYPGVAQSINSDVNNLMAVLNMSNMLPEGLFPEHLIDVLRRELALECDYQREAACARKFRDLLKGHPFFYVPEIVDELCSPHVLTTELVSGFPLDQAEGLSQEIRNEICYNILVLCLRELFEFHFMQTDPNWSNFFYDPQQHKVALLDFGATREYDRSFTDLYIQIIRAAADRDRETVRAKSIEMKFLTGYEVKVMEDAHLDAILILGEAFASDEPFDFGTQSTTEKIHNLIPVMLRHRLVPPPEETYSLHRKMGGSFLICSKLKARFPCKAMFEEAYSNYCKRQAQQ

[4] = biological target: Calcium/calmodulin-dependent protein kinase type II subunit gamma (Homo sapiens) (UniProt Q13555); experiment: Binding affinity to wild-type human partial length CAMK2G (R9 to A303 residues) expressed in Escherichia coli BL21 at 1 uM by Kinomescan method relative to control
[5] = biological target: Cyclin-dependent kinase 11A (Homo sapiens) (UniProt Q9UQ88); experiment: Binding affinity to wild-type human partial length CDC2L2 (D391 to K730 residues) expressed in Escherichia coli BL21 at 1 uM by Kinomescan method relative to control
[6] = biological target: Serine/threonine-protein kinase Chk1 (Homo sapiens) (UniProt O14757); experiment: Binding affinity to wild-type human partial length CHEK1 (M1 to G289 residues) expressed in Escherichia coli BL21 at 1 uM by Kinomescan method relative to control
Sequence of Serine/threonine-protein kinase Chk1 (Homo sapiens) (O14757 whole entry, the tested form may be a part): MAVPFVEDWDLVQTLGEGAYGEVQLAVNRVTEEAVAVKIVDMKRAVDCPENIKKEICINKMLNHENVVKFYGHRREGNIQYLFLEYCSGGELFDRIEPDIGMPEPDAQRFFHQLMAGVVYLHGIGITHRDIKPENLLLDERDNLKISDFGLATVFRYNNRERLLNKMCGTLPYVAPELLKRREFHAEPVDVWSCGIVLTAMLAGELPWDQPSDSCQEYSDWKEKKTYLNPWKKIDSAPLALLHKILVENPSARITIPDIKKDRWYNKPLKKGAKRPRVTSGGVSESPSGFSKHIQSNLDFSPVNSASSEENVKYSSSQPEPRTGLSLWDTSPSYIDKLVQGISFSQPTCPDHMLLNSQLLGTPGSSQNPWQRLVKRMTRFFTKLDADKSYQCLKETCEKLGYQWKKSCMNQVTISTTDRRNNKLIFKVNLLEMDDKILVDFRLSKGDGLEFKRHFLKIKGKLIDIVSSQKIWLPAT

[7] = biological target: Dual specificity protein kinase CLK4 (Homo sapiens) (UniProt Q9HAZ1); experiment: Binding affinity to wild-type human partial length CLK4 (R135 to K481 residues) expressed in Escherichia coli BL21 at 1 uM by Kinomescan method relative to control
[8] = biological target: Casein kinase I isoform epsilon (Homo sapiens) (UniProt P49674); experiment: Binding affinity to wild-type human full length CSNK1E (M1 to K416 residues) expressed in Escherichia coli BL21 at 1 uM by Kinomescan method relative to control
How it was run: (§1)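 Run as one kinome-wide competition binding panel with each compound at a single fixed concentration. Results were plotted as a kinome-wide selectivity map.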

[9] = biological target: Casein kinase I isoform gamma-2 (Homo sapiens) (UniProt P78368); experiment: Binding affinity to wild-type human full length CSNK1G2 (M1 to K415 residues) expressed in Escherichia coli BL21 at 1 uM by Kinomescan method relative to control; how it was run: as §1
Sequence of Casein kinase I isoform gamma-2 (Homo sapiens) (P78368 whole entry, looked up, the tested form may be a part, canonical isoform): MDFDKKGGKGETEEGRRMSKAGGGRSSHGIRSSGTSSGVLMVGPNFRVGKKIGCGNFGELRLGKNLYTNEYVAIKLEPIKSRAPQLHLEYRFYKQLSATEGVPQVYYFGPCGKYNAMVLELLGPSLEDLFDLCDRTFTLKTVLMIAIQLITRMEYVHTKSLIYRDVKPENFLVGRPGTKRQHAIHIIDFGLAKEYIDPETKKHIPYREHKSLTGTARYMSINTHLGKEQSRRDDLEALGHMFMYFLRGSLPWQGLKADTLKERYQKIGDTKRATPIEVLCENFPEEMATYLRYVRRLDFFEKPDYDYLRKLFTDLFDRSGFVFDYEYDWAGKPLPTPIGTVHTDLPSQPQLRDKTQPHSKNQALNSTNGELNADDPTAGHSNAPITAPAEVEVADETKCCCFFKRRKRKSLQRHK

[10] = biological target: Epithelial discoidin domain-containing receptor 1 (Homo sapiens) (UniProt Q08345); experiment: Binding affinity to wild-type human partial length DDR1 (R565 to V876 residues) expressed in Escherichia coli BL21 at 1 uM by Kinomescan method relative to control
Sequence of Epithelial discoidin domain-containing receptor 1 (Homo sapiens) (Q08345 whole entry, the tested form may be a part): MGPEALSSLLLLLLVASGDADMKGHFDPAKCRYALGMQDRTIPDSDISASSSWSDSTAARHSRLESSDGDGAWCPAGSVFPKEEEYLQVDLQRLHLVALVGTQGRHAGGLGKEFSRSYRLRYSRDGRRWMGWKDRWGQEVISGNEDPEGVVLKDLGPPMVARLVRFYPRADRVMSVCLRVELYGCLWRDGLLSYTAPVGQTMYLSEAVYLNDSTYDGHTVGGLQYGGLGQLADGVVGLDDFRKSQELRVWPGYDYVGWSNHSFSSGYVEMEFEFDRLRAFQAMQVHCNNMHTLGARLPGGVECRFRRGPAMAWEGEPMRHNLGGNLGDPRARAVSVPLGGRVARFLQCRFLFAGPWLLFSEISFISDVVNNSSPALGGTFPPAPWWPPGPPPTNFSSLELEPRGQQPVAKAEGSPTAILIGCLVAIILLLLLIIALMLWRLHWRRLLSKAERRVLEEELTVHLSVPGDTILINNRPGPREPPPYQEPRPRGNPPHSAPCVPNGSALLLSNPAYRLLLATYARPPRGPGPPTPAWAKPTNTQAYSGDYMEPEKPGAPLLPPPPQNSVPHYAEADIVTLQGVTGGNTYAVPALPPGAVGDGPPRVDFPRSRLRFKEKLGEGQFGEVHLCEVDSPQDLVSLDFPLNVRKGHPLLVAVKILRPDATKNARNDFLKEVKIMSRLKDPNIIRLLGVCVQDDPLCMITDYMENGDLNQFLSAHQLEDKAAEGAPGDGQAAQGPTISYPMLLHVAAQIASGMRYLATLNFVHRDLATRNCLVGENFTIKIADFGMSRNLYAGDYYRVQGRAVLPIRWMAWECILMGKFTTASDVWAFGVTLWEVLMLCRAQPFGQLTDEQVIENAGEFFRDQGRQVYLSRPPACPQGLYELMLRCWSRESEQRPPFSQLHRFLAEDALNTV

[11] = tested on: Receptor-type tyrosine-protein kinase FLT3 (Homo sapiens), P36888 [R834Q]; experiment: Binding affinity to human partial length FLT3 R834Q mutant (V592 to Y969 residues) expressed in HEK293 cells at 1 uM by Kinomescan method relative to control; assay type: cell-based
[12] = biological target: Beta-adrenergic receptor kinase 1 (Homo sapiens) (UniProt P25098); experiment: Binding affinity to wild-type human full length GRK2 (M1 to L689 residues) expressed in HEK293 cells at 1 uM by Kinomescan method relative to control; assay type: cell-based; how it was run: as §1
[13] = biological target: Tyrosine-protein kinase JAK2 (Homo sapiens) (UniProt O60674); experiment: Binding affinity to wild-type human partial length JAK2 JH1 catalytic domain (A829 to G1132 residues) expressed in HEK293 cells at 1 uM by Kinomescan method relative to control; assay type: cell-based
[14] = biological target: Mast/stem cell growth factor receptor Kit (Homo sapiens) (UniProt P10721); experiment: Binding affinity to wild-type human partial length KIT (I571 to D952 residues) expressed in Escherichia coli BL21 at 1 uM by Kinomescan method relative to control
Sequence of Mast/stem cell growth factor receptor Kit (Homo sapiens) (P10721 whole entry, the tested form may be a part): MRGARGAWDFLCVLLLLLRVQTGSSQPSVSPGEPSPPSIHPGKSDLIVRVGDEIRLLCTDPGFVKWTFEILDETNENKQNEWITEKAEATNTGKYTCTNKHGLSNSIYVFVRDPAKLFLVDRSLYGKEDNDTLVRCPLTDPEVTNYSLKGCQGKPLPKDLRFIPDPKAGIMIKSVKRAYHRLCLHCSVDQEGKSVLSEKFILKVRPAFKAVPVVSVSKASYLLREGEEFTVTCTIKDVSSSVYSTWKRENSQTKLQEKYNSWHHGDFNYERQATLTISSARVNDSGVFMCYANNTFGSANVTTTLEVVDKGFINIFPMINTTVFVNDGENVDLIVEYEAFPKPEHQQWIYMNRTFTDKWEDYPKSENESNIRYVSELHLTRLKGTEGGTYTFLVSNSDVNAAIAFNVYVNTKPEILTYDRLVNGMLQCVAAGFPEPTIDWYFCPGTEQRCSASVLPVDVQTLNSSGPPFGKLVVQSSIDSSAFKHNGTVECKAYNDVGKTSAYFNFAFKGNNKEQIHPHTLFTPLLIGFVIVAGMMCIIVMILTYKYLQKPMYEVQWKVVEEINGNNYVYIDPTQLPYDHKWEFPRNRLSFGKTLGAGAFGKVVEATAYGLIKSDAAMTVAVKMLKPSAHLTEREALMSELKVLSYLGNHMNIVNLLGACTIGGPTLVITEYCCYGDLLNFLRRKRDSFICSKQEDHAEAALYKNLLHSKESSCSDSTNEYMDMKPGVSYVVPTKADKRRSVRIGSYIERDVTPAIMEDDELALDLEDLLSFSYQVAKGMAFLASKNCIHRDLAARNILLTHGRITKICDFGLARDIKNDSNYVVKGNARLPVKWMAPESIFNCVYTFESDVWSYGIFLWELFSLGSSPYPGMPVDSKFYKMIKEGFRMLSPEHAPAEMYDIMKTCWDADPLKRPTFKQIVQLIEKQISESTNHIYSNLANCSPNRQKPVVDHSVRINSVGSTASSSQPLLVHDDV

[15] = biological target: Mitogen-activated protein kinase kinase kinase kinase 5 (Homo sapiens) (UniProt Q9Y4K4); experiment: Binding affinity to wild-type human partial length MAP4K5 (M1 to P297 residues) expressed in Escherichia coli BL21 at 1 uM by Kinomescan method relative to control
Sequence of Mitogen-activated protein kinase kinase kinase kinase 5 (Homo sapiens) (Q9Y4K4 whole entry, looked up, the tested form may be a part): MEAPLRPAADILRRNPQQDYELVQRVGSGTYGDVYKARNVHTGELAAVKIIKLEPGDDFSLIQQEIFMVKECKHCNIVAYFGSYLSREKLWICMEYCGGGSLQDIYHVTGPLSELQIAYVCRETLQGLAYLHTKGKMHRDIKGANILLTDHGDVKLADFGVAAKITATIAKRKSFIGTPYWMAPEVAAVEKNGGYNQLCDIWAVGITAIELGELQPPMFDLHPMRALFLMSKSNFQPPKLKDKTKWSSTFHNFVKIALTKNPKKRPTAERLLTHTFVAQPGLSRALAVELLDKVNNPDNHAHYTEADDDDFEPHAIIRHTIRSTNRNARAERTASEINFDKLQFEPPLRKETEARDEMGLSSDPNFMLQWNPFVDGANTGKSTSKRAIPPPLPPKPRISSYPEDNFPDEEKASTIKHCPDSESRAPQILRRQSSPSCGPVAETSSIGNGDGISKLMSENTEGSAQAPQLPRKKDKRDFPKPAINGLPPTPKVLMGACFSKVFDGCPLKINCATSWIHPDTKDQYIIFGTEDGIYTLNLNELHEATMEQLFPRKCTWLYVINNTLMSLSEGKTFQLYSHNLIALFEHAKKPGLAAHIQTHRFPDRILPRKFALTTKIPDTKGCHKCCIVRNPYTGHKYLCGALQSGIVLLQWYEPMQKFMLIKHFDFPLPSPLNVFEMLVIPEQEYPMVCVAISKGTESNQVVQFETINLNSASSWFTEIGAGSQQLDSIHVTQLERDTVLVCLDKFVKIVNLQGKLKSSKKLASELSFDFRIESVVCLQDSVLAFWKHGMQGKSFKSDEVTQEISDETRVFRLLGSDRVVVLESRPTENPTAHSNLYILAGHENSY

[16] = biological target: Dual specificity mitogen-activated protein kinase kinase 5 (Homo sapiens) (UniProt Q13163); experiment: Binding affinity to wild-type human partial length MEK5 (L98 to P448 residues) expressed in HEK293 cells at 1 uM by Kinomescan method relative to control; assay type: cell-based
[17] = biological target: Muscle, skeletal receptor tyrosine-protein kinase (Homo sapiens) (UniProt O15146); experiment: Binding affinity to wild-type human partial length MUSK (M553 to V869 residues) expressed in Escherichia coli BL21 at 1 uM by Kinomescan method relative to control
[18] = biological target: Serine/threonine-protein kinase pim-2 (Homo sapiens) (UniProt Q9P1W9); experiment: Binding affinity to wild-type human partial length PIM2 (M1 to E291 residues) expressed in Escherichia coli BL21 at 1 uM by Kinomescan method relative to control
[19] = biological target: STE20/SPS1-related proline-alanine-rich protein kinase (Homo sapiens) (UniProt Q9UEW8); experiment: Binding affinity to wild-type human partial length STK39 (P43 to I357 residues) expressed in HEK293 cells at 1 uM by Kinomescan method relative to control; assay type: cell-based
[20] = biological target: Serine/threonine-protein kinase TAO2 (Homo sapiens) (UniProt Q9UL54); experiment: Binding affinity to wild-type human partial length TAOK2 (M1 to A320 residues) expressed in HEK293 cells at 1 uM by Kinomescan method relative to control; assay type: cell-based
[21] = biological target: Dual specificity protein kinase TTK (Homo sapiens) (UniProt P33981); experiment: Binding affinity to wild-type human partial length TTK (N505 to V798 residues) expressed in Escherichia coli BL21 at 1 uM by Kinomescan method relative to control
Sequence of Dual specificity protein kinase TTK (Homo sapiens) (P33981 whole entry, the tested form may be a part): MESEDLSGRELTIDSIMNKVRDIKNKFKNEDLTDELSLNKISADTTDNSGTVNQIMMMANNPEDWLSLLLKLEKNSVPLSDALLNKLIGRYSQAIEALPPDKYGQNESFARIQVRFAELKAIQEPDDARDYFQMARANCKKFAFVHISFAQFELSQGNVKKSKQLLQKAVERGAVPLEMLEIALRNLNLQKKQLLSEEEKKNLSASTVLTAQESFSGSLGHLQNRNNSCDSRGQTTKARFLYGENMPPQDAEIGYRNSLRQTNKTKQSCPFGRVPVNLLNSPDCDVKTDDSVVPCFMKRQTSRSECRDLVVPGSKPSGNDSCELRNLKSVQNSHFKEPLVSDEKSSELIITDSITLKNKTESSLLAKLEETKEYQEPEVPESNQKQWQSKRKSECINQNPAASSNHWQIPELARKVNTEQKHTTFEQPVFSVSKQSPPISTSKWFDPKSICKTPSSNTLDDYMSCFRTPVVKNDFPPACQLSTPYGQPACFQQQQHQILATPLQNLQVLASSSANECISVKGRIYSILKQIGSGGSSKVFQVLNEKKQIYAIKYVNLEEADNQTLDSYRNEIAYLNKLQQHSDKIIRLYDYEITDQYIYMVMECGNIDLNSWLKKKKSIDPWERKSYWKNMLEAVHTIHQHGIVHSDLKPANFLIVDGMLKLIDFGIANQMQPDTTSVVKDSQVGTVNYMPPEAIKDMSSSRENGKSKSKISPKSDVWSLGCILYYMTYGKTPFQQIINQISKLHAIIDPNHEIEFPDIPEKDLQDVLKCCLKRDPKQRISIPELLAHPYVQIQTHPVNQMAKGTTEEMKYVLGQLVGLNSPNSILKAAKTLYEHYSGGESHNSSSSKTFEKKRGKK

[22] = biological target: Non-receptor tyrosine-protein kinase TYK2 (Homo sapiens) (UniProt P29597); experiment: Binding affinity to wild-type human partial length TYK2 JH1 catalytic domain (V877 to C1187 residues) expressed in HEK293 cells at 1 uM by Kinomescan method relative to control; assay type: cell-based
[23] = biological target: Serine/threonine-protein kinase ULK3 (Homo sapiens) (UniProt Q6PHR2); experiment: Binding affinity to wild-type human partial length ULK3 (M1 to Q290 residues) expressed in HEK293 cells at 1 uM by Kinomescan method relative to control; assay type: cell-based
[24] = biological target: Phosphatidylinositol 3-kinase catalytic subunit type 3 (Homo sapiens) (UniProt Q8NEB9); experiment: Binding affinity to wild-type human partial length VPS34 (S282 to H879 residues) expressed in HEK293 cells at 1 uM by Kinomescan method relative to control; assay type: cell-based
[25] = biological target: Wee1-like protein kinase 2 (Homo sapiens) (UniProt P0C1S8); experiment: Binding affinity to wild-type human partial length WEE2 (M204 to K492 residues) expressed in Escherichia coli BL21 at 1 uM by Kinomescan method relative to control
[26] = biological target: Mitogen-activated protein kinase kinase kinase 20 (Homo sapiens) (UniProt Q9NYL2); experiment: Binding affinity to wild-type human partial length ZAK (M1 to L331 residues) expressed in Escherichia coli BL21 at 1 uM by Kinomescan method relative to control

CCC(=O)Nc1ccc(C(=O)Nc2ccc(Nc3ncc4c(n3)N(C)c3ccc(C)cc3C(=O)N4C)cc2)cc1
t1/2 [1]: 2.9 min | IC50 [2]: 714 nM | Activity [3]: 96% | Activity [4]: 97% | Activity [5]: 88% | Activity [6]: 87% | Activity [7]: 100% | Activity [8]: 94% | Activity [9]: 86% | Activity [10]: 86% | Activity [11]: 86% | Activity [12]: 90% | Activity [13]: 70% | Activity [14]: 84% | Activity [15]: 100% | Activity [16]: 90% | Activity [17]: 95% | Activity [18]: 100% | Activity [19]: 73% | Activity [20]: 100% | Activity [21]: 87% | Activity [22]: 58% | Activity [23]: 77% | Activity [24]: 100% | Activity [25]: 97% | Activity [26]: 85%

C=CC(=O)Nc1ccc(C(=O)Nc2ccc(Nc3ncc4c(n3)N(C)c3ccc(C)cc3C(=O)N4C)cc2)cc1
t1/2 [1]: 7.5 min | IC50 [2]: 754 nM | Activity [3]: 99% | Activity [4]: 100% | Activity [5]: 100% | Activity [6]: 100% | Activity [7]: 100% | Activity [8]: 100% | Activity [9]: 97% | Activity [10]: 92% | Activity [11]: 98% | Activity [12]: 100% | Activity [13]: 100% | Activity [14]: 98% | Activity [15]: 100% | Activity [16]: 99% | Activity [17]: 96% | Activity [18]: 100% | Activity [19]: 88% | Activity [20]: 83% | Activity [21]: 86% | Activity [22]: 73% | Activity [23]: 93% | Activity [24]: 99% | Activity [25]: 100% | Activity [26]: 100%
